Experimental data taken from ChEMBL document CHEMBL2202974 (J Med Chem, 2011).

Experiments:
[1] = Drug uptake in SB612111-pretreated monkey cerebellum at 4.92 to 6.6 mCi, iv administered at 10 mins post SB612111-treatment measured from 10 to 120 mins by PET imaging analysis; type: ADME, organism-based, Macaca mulatta; conditions: rhesus monkey, in vivo
[2] = Drug uptake in monkey lateral temporal cortex at 6.2 mCi, iv administered as bolus dose followed by naloxone-treatment at 37 mins measured at 120 mins by PET imaging analysis; type: ADME, organism-based, Macaca mulatta; conditions: rhesus monkey, in vivo, 2 h
Method in brief: (§1)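 Anesthetised rhesus monkey given iv bolus of radioligand; a high dose of naloxone was given at 37 min after radioligand. PET regional time-activity curves were expressed as %SUV.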

[3] = Drug uptake in monkey caudate at 6.2 mCi, iv administered as bolus dose followed by naloxone-treatment at 37 mins measured at 120 mins by PET imaging analysis; type: ADME, organism-based, Macaca mulatta, Caudate nucleus; conditions: rhesus monkey, in vivo, 2 h; method in brief: as §1
Plasma [4] = experiment: Drug metabolism in SB612111-pretreated monkey plasma assessed as radiometabolite formation at 4.9 to 6.6 mCi, iv administered as bolus dose 10 mins post SB612111-treatment up to 100 mins; type: ADME, organism-based, Macaca mulatta; conditions: rhesus monkey, in vivo
[5] = Drug uptake in monkey amygdala at 6.2 mCi, iv administered as bolus dose followed by SB612111-treatment at 40 mins measured at 100 mins by PET imaging analysis; type: ADME, organism-based, Macaca mulatta; conditions: rhesus monkey, in vivo
Method in brief: (§2)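 Anesthetised rhesus monkey given iv bolus of radioligand; the NOP antagonist was given at 40 min after radioligand to test displacement. PET regional time-activity curves were expressed as %SUV.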

[6] = Drug uptake in monkey cerebellum at 4.92 to 6.6 mCi, iv administered as bolus dose measured at 120 mins by PET imaging analysis; type: ADME, organism-based, Macaca mulatta; conditions: rhesus monkey, in vivo, 2 h
[7] = Fraction unbound in monkey plasma; type: ADME, cell-free, Macaca mulatta; conditions: rhesus monkey
Method in brief: (§3)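 Plasma free fraction of the radioligand measured in vitro. Monkey: 3 samples from each of two monkeys (n = 6). Human: pooled plasma, three samples from each of two subjects.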

[8] = Drug uptake in monkey cerebellum at 4.92 to 6.6 mCi, iv administered as bolus dose measured up to 20 mins by PET imaging analysis; type: ADME, organism-based, Macaca mulatta; conditions: rhesus monkey, in vivo
[9] = Drug uptake in monkey hypothalamus at 4.92 to 6.6 mCi, iv administered as bolus dose measured up to 20 mins by PET imaging analysis; type: ADME, organism-based, Macaca mulatta; conditions: rhesus monkey, in vivo
[10] = Drug uptake in SB612111-pretreated monkey hypothalamus at 4.92 to 6.6 mCi, iv administered at 10 mins post SB612111-treatment measured within 10 mins by PET imaging analysis; type: ADME, organism-based, Macaca mulatta; conditions: rhesus monkey, in vivo
[11] = Drug uptake in monkey amygdala at 6.2 mCi, iv administered as bolus dose followed by naloxone-treatment at 37 mins measured at 120 mins by PET imaging analysis; type: ADME, organism-based, Macaca mulatta; conditions: rhesus monkey, in vivo, 2 h; method in brief: as §1
[12] = Drug uptake in monkey amygdala at 4.92 to 6.6 mCi, iv administered as bolus dose measured up to 20 mins by PET imaging analysis; type: ADME, organism-based, Macaca mulatta; conditions: rhesus monkey, in vivo
[13] = Drug uptake in monkey hypothalamus at 6.2 mCi, iv administered as bolus dose followed by naloxone-treatment at 37 mins measured at 120 mins by PET imaging analysis; type: ADME, organism-based, Macaca mulatta; conditions: rhesus monkey, in vivo, 2 h; method in brief: as §1
[14] = Metabolic stability in monkey plasma at 4.9 to 6.6 mCi, iv administered as bolus dose up to 100 mins; type: ADME, organism-based, Macaca mulatta; conditions: rhesus monkey, read-out: Stability
Method in brief: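 For baseline scans, male rhesus monkeys were immobilized with ketamine and kept under 1–3% isoflurane. Plasma sampled during the scan was extracted into acetonitrile, and the supernatant was analysed by HPLC for the parent fraction.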

[15] = Drug uptake in monkey lateral temporal cortex at 4.92 to 6.6 mCi, iv administered as bolus dose measured at 120 mins by PET imaging analysis; type: ADME, organism-based, Macaca mulatta; conditions: rhesus monkey, in vivo, 2 h
[16] = Chemical stability of the compound in sodium phosphate buffer after 2 hrs at pH 7.4; type: physicochemical; conditions: read-out: Stability
[17] = Drug uptake in monkey caudate at 4.92 to 6.6 mCi, iv administered as bolus dose measured at 120 mins by PET imaging analysis; type: ADME, organism-based, Macaca mulatta, Caudate nucleus; conditions: rhesus monkey, in vivo, 2 h
[18] = Metabolic stability in monkey plasma for 0.5 hrs; type: ADME, cell-free, Macaca mulatta; conditions: rhesus monkey, read-out: Stability
Method in brief: (§4)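 The [11C]-labelled radioligand was incubated in vitro in monkey whole blood or monkey plasma for 0.5 h at room temperature. Stability was expressed as the percentage of radioactivity remaining as unchanged radioligand (n = 6).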

[19] = Drug uptake in SB612111-pretreated monkey amygdala at 4.92 to 6.6 mCi, iv administered at 10 mins post SB612111-treatment measured from 10 to 120 mins by PET imaging analysis; type: ADME, organism-based, Macaca mulatta; conditions: rhesus monkey, in vivo
[20] = Drug uptake in monkey cerebellum at 6.2 mCi, iv administered as bolus dose followed by SB612111-treatment at 40 mins measured at 100 mins by PET imaging analysis; type: ADME, organism-based, Macaca mulatta; conditions: rhesus monkey, in vivo; method in brief: as §2
Brain [21] = experiment: Drug uptake in 129/S6 mouse brain at 0.6 nM after 120 mins by autoradiographic analysis; type: ADME, tissue-based
[22] = Drug uptake in SB612111-pretreated monkey caudate at 4.92 to 6.6 mCi, iv administered at 10 mins post SB612111-treatment measured within 10 mins by PET imaging analysis; type: ADME, organism-based, Macaca mulatta, Caudate nucleus; conditions: rhesus monkey, in vivo
Brain [23] = experiment: Drug uptake in NOP knockout mouse brain at 0.6 nM after 120 mins by autoradiographic analysis; type: ADME, tissue-based
[24] = Drug uptake in SB612111-pretreated monkey lateral temporal cortex at 4.92 to 6.6 mCi, iv administered at 10 mins post SB612111-treatment measured from 10 to 120 mins by PET imaging analysis; type: ADME, organism-based, Macaca mulatta; conditions: rhesus monkey, in vivo
[25] = Drug uptake in monkey amygdala at 4.92 to 6.6 mCi, iv administered as bolus dose measured at 120 mins by PET imaging analysis; type: ADME, organism-based, Macaca mulatta; conditions: rhesus monkey, in vivo, 2 h
[26] = Drug uptake in monkey cerebellum at 6.2 mCi, iv administered as bolus dose followed by naloxone-treatment at 37 mins measured at 120 mins by PET imaging analysis; type: ADME, organism-based, Macaca mulatta; conditions: rhesus monkey, in vivo, 2 h; method in brief: as §1
[27] = Drug uptake in SB612111-pretreated monkey cerebellum at 4.92 to 6.6 mCi, iv administered at 10 mins post SB612111-treatment measured within 10 mins by PET imaging analysis; type: ADME, organism-based, Macaca mulatta; conditions: rhesus monkey, in vivo
[28] = Drug uptake in monkey hypothalamus at 4.92 to 6.6 mCi, iv administered as bolus dose measured at 120 mins by PET imaging analysis; type: ADME, organism-based, Macaca mulatta; conditions: rhesus monkey, in vivo, 2 h
Plasma [29] = experiment: Metabolic stability in SB612111-pretreated monkey plasma at 4.9 to 6.6 mCi, iv administered as bolus dose 10 mins post SB612111-treatment up to 100 mins; type: ADME, organism-based, Macaca mulatta; conditions: rhesus monkey, in vivo
Method in brief: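 Preblock scans were run in the same anesthetized (ketamine, isoflurane) rhesus monkeys about 3 h after the baseline scan. Plasma was extracted into acetonitrile, and the supernatant was analysed by HPLC to give the percentage of radioactivity present as unchanged radioligand over time.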

[30] = Drug uptake in SB612111-pretreated monkey hypothalamus at 4.92 to 6.6 mCi, iv administered at 10 mins post SB612111-treatment measured from 10 to 120 mins by PET imaging analysis; type: ADME, organism-based, Macaca mulatta; conditions: rhesus monkey, in vivo
[31] = Drug uptake in SB612111-pretreated monkey lateral temporal cortex at 4.92 to 6.6 mCi, iv administered at 10 mins post SB612111-treatment measured within 10 mins by PET imaging analysis; type: ADME, organism-based, Macaca mulatta; conditions: rhesus monkey, in vivo
[32] = Metabolic stability in monkey blood for 0.5 hrs; type: ADME, tissue-based, Macaca mulatta; conditions: rhesus monkey, read-out: Stability; method in brief: as §4
[33] = Drug uptake in SB612111-pretreated monkey caudate at 4.92 to 6.6 mCi, iv administered at 10 mins post SB612111-treatment measured from 10 to 120 mins by PET imaging analysis; type: ADME, organism-based, Macaca mulatta, Caudate nucleus; conditions: rhesus monkey, in vivo
[34] = Drug uptake in monkey caudate at 4.92 to 6.6 mCi, iv administered as bolus dose measured up to 20 mins by PET imaging analysis; type: ADME, organism-based, Macaca mulatta, Caudate nucleus; conditions: rhesus monkey, in vivo
[35] = Drug uptake in monkey caudate at 6.2 mCi, iv administered as bolus dose followed by SB612111-treatment at 40 mins measured at 100 mins by PET imaging analysis; type: ADME, organism-based, Macaca mulatta, Caudate nucleus; conditions: rhesus monkey, in vivo; method in brief: as §2
[36] = Drug uptake in monkey lateral temporal cortex at 6.2 mCi, iv administered as bolus dose followed by SB612111-treatment at 40 mins measured at 100 mins by PET imaging analysis; type: ADME, organism-based, Macaca mulatta; conditions: rhesus monkey, in vivo; method in brief: as §2
[37] = Drug uptake in monkey hypothalamus at 6.2 mCi, iv administered as bolus dose followed by SB612111-treatment at 40 mins measured at 100 mins by PET imaging analysis; type: ADME, organism-based, Macaca mulatta; conditions: rhesus monkey, in vivo; method in brief: as §2
[38] = Fraction unbound in human plasma; type: ADME, cell-free; method in brief: as §3
[39] = Drug uptake in monkey lateral temporal cortex at 4.92 to 6.6 mCi, iv administered as bolus dose measured up to 20 mins by PET imaging analysis; type: ADME, organism-based, Macaca mulatta; conditions: rhesus monkey, in vivo
[40] = Drug uptake in SB612111-pretreated monkey amygdala at 4.92 to 6.6 mCi, iv administered at 10 mins post SB612111-treatment measured within 10 mins by PET imaging analysis; type: ADME, organism-based, Macaca mulatta; conditions: rhesus monkey, in vivo
Plasma [41] = experiment: Drug metabolism in monkey plasma assessed as radiometabolite formation at 4.9 to 6.6 mCi, iv administered as bolus dose up to 100 mins; type: ADME, organism-based, Macaca mulatta; conditions: rhesus monkey, in vivo

In the case of `[11CH3]NC(=O)[C@@H](Cc1ccccc1F)CN1CCC2(CC1)OCCc1cc(F)sc12`, the Drug uptake [1] is reported as “Not Active”, the Drug uptake [2] is reported as “Not Active” and the Drug uptake [3] is reported as “Not Active”. For the same compound, the Drug metabolism (Plasma [4]) was “Active”, the Drug uptake [5] was “Not Active” and the Drug uptake [6] was “Not Active”. The fraction unbound [7] was 0.113, the Drug uptake [8] was “Active” and the Drug uptake [9] was “Active”. The Drug uptake [10] was “Active”, the Drug uptake [11] was “Not Active” and the Drug uptake [12] was “Active”. The Drug uptake [13] was “Not Active”, the remaining at 100 min [14] was 94.9% and the Drug uptake [15] was “Not Active”. The remaining at 2 h [16] was 98.9%, the Drug uptake [17] was “Not Active” and the remaining at 0.5 h [18] was 99.9%. The Drug uptake [19] was “Not Active”, the Drug uptake [20] was “Not Active” and the Drug uptake (Brain [21]) was “Active”. For the same compound, the Drug uptake [22] was “Active”, the Drug uptake (Brain [23]) was “Not Active” and the Drug uptake [24] was “Not Active”. The Drug uptake [25] was “Not Active”, the Drug uptake [26] was “Not Active” and the Drug uptake [27] was “Active”. The Drug uptake [28] was “Not Active”, the Stability (Plasma [29]) was 94.9% and the Drug uptake [30] was “Not Active”. The Drug uptake [31] was “Active”, the remaining at 0.5 h [32] was 100% and the Drug uptake [33] was “Not Active”. The Drug uptake [34] was “Active”, the Drug uptake [35] was “Not Active” and the Drug uptake [36] was “Not Active”. For the same compound, the Drug uptake [37] was “Not Active”, the fraction unbound [38] was 0.11 and the Drug uptake [39] was “Active”. For the same compound, the Drug uptake [40] was “Active” and the Drug metabolism (Plasma [41]) was “Active”.
